Data: ChEMBL document CHEMBL3877283, “Antitubercular activity of 1,2,3-triazolyl fatty acid derivatives” (Eur J Med Chem, 2017)
pIC50: −log10 of the molar value. In brackets after ≈: the same amount, converted by molar mass.

Legend:
[1] = Cytotoxicity against African green monkey Vero cells at 4.75 ug/ml measured after 48 hrs by neutral red assay; format: toxicity, cell-based; conditions: chlorocebus sabaeus
Method in brief: (§1)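 Vero (African green monkey kidney) cells were seeded at 25,000 cells/well and grown 24 h. Compounds were then added, with DMSO as vehicle control and doxorubicin as positive control, and incubated 48 h. Viable cells were counted by neutral red uptake. Highest concentration tested was 4.75 μg/mL. IC50 was read from logarithmic plots of growth inhibition versus concentration.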

[2] = test system: Mycobacterium tuberculosis; assay: Antimycobacterial activity against Mycobacterium tuberculosis H37Rv measured after 5 days by MTT dye based two-fold microdilution method; format: functional; conditions: 120 h
Method in brief: (§2)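 Two-fold serial dilution in 96-well plates in Middlebrook 7H9 with 10% ADS and 1% glycerol (7H9-ADS-G). DMSO stocks were diluted to a top concentration of 100 μg/mL and down to 0.8 μg/mL, run in duplicate. Wells received mid-log bacilli in 7H9-ADS-G, incubated 5 days at 37 °C, then MTT for 24 h. MIC is the lowest concentration blocking yellow-to-purple change. Rifampicin was the control.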

[3] = test system: Mycobacterium tuberculosis; assay: Inhibition of Mycobacterium tuberculosis InhA assessed as remaining activity at 20 uM using trans-2-dodecenoyl-coenzyme A as substrate relative to control
Method in brief: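 Wild-type InhA (100 nM) started the reaction with 25 μM trans-2-dodecenoyl-CoA, 250 μM NADH and 20 μM inhibitor in 30 mM PIPES, 150 mM NaCl, pH 6.8. Initial velocity was compared with an inhibitor-free control; remaining activity is vi/v0.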

[4] = Inhibition of Staphylococcus aureus FabI using t-o-NAC-thioester as substrate by spectrophometric method
[5] = test system: Mycobacterium tuberculosis; assay: Antimycobacterial activity against Mycobacterium tuberculosis H37Rv ATCC 27294 measured after 10 days by broth dilution method; format: functional; conditions: H37Rv ATCC 27294, 240 h
[6] = Cytotoxicity against African green monkey Vero cells measured after 48 hrs by neutral red assay; format: toxicity, cell-based; conditions: African green monkey (Chlorocebus sabaeus); method in brief: as §1
[7] = Therapeutic index, ratio of IC50 for cytotoxicity against African green monkey Vero cells to MIC for antimycobacterial activity against Mycobacterium tuberculosis H37Rv; format: cell-based; conditions: read-out: TI
Method in brief: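 Vero cells were seeded at 25,000/well, grown 24 h, then exposed to compound for 48 h, with a maximum of 4.75 μg/mL and DMSO as vehicle. Viability was read by neutral red uptake. IC50 came from log plots of growth inhibition versus concentration. The index is cytotoxic IC50 divided by MIC against H37Rv from the MTT microdilution assay.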

[8] = test system: Mycobacterium tuberculosis; assay: Antimycobacterial activity against Mycobacterium tuberculosis isolate 51 measured after 5 days by MTT dye based two-fold microdilution method; format: functional; conditions: isolate 51, 120 h; method in brief: as §2
[9] = test system: Mycobacterium tuberculosis; assay: Antimycobacterial activity against Mycobacterium tuberculosis isolate 304 measured after 5 days by MTT dye based two-fold microdilution method; format: functional; conditions: isolate 304, 120 h; method in brief: as §2
[10] = test system: Mycobacterium tuberculosis; assay: Antimycobacterial activity against Mycobacterium tuberculosis isolate 598 measured after 5 days by MTT dye based two-fold microdilution method; format: functional; conditions: isolate 598, 120 h; method in brief: as §2
[11] = test system: Mycobacterium tuberculosis; assay: Antimycobacterial activity against Mycobacterium tuberculosis isolate 164 measured after 5 days by MTT dye based two-fold microdilution method; format: functional; conditions: isolate 164, 120 h; method in brief: as §2

SMILES | Activity [1] | MIC [2] | further results
CCCCCCCCCCc1cnnn1CC(=O)OCC | Non-Toxic | 84 µM (≈ 24.8 µg/mL) | –
CCCCCCCCCCCCCc1cn(CC(=O)OCC)nn1 | Non-Toxic | 296 µM (≈ 99.9 µg/mL) | –
CCCCCCCCCCn1cc(C(=O)OC)nn1 | Non-Toxic | 23 µM (≈ 6.15 µg/mL) | –
CCCc1cn(CCCCCC(=O)OCC)nn1 | Non-Toxic | 394 µM (≈ 99.8 µg/mL) | –
CCCCCc1cn(CC(=O)OCC)nn1 | Non-Toxic | 111 µM (≈ 25 µg/mL) | Activity [3]: 73.2%
CC/C=C\C/C=C\C/C=C\CCCCCCCC(=O)O [LINOLENIC ACID] | – | – | pIC50 [4]: 4.40
CCCc1cn(CC(=O)OCC)nn1 | Non-Toxic | 505 µM (≈ 99.6 µg/mL) | Activity [3]: 69%
CCCCCCCC/C=C\CCCCCCCC(=O)O [OLEIC ACID] | – | – | pIC50 [4]: 4.40
CCCCCCCCCCCCO [DODECANOL] | – | – | MIC [5]: 5 µg/mL
CCCCCCCCCCn1cc(CO)nn1 | Non-Toxic | 209 µM (≈ 50 µg/mL) | –
CCCCCCCCCCCCCCO [MYRISTYL ALCOHOL] | – | – | MIC [5]: 5 µg/mL
COc1cccc2c1C(=O)c1c(O)c3c(c(O)c1C2=O)C[C@@](O)(C(=O)CO)C[C@@H]3O[C@H]1C[C@H](N)[C@H](O)[C@H](C)O1 [DOXORUBICIN] | – | – | IC50 at 48 h [6]: 14 µM
CCCCCCCCc1cnnn1CC(=O)OCC | Non-Toxic | 93 µM (≈ 24.9 µg/mL) | –
CCCCCCCCCCc1cn(CC(=O)OCC)nn1 | – | 1.7 µM (≈ 0.502 µg/mL) | selectivity ratio [7]: > 10; IC50 at 48 h [6]: > 16.1 µM; Activity [3]: 99.3%
CCCCCCCCCCc1cn(CCC(=O)OCC)nn1 | Non-Toxic | 20 µM (≈ 6.19 µg/mL) | –
CCCCCc1cn(CCCCCC(=O)OCC)nn1 | Non-Toxic | 22 µM (≈ 6.19 µg/mL) | –
CCCCC/C=C\C/C=C\C/C=C\C/C=C\CCCC(=O)O [ARACHIDONIC ACID] | – | – | pIC50 [4]: 4.40
CCCCCCCCCCn1cc(C(=O)O)nn1 | Non-Toxic | 20 µM (≈ 5.07 µg/mL) | –
CCCCCCCCc1cn(CCCCCC(=O)OCC)nn1 | Non-Toxic | 309 µM (≈ 100 µg/mL) | –

SMILES | Activity [1] | MIC [2] | further results
CCCCCCCCCCCCCCCc1cn(CC(=O)OCC)nn1 | Non-Toxic | 17 µM (≈ 6.21 µg/mL) | –
CCCCCCCCCCO [DECANOL] | – | – | MIC [5]: 800 µM
CCCCCCCCn1cc(C(=O)OC)nn1 | Non-Toxic | 52 µM (≈ 12.4 µg/mL) | –
CCCCCCCCCCc1cn(CCCC(=O)OCC)nn1 | Non-Toxic | 309 µM (≈ 100 µg/mL) | –
CCCCCCCCc1cn(CC(=O)OCC)nn1 | – | 1.9 µM (≈ 0.508 µg/mL) | selectivity ratio [7]: > 10; IC50 at 48 h [6]: > 17.8 µM; MIC [8]: 0.45 µM (≈ 0.12 µg/mL); MIC [9]: 1.9 µM (≈ 0.508 µg/mL); MIC [10]: 1.9 µM (≈ 0.508 µg/mL); MIC [11]: 1.9 µM (≈ 0.508 µg/mL); Activity [3]: 90.1%
CCCCCCCCCCc1cn(CCCCC(=O)OCC)nn1 | Non-Toxic | 37 µM (≈ 12.5 µg/mL) | –
CCCCCCCCn1cc(CO)nn1 | Non-Toxic | 473 µM (≈ 99.9 µg/mL) | –
CCCCC/C=C\C/C=C\CCCCCCCC(=O)O [LINOLEIC ACID] | – | – | pIC50 [4]: 4.40
CCCCCCCCc1cn(CCC(=O)OCC)nn1 | Non-Toxic | 22 µM (≈ 6.19 µg/mL) | –
CCCCCc1cn(CCCC(=O)OCC)nn1 | Non-Toxic | 12 µM (≈ 3.04 µg/mL) | –
CCCCCCCCCCCCCn1cc(C(=O)OC)nn1 | Non-Toxic | 323 µM (≈ 100 µg/mL) | –
CCCCCCCCCCCCCCCCO [CETYL ALCOHOL] | – | – | MIC [5]: 5 µg/mL
CCCCCCCCc1cn(CCCC(=O)OCC)nn1 | Non-Toxic | 21 µM (≈ 6.2 µg/mL) | –
CCCCCCCCn1cc(C(=O)O)nn1 | Non-Toxic | 14 µM (≈ 3.15 µg/mL) | –
CCCCCC/C=C\CCCCCCCC(=O)O [PALMITOLEIC ACID] | – | – | pIC50 [4]: 4.40
CCCCCc1cn(CCCCC(=O)OCC)nn1 | Non-Toxic | 23 µM (≈ 6.15 µg/mL) | –
CCCCCCCCCCCCCn1cc(CO)nn1 | Non-Toxic | 44 µM (≈ 12.4 µg/mL) | –
CCCCCCCCc1cn(CCCCC(=O)OCC)nn1 | Non-Toxic | 40 µM (≈ 12.4 µg/mL) | –
